This note sets out measurements from ChEMBL document CHEMBL1130118, “A novel radioiodination reagent for protein radiopharmaceuticals with L-lysine as a plasma-stable metabolizable linkage to liberate m-iodohippuric acid after lysosomal proteolysis” (J Med Chem, 1997).

Values joined by “and” are separate entries in the source; they are usually repeats but may differ in a detail not shown here. Equal entries are not always repeated.

Holding throughout (format): ADME, organism-based
For data set [1], the system named is Mus musculus. The data set is described as follows: The biodistribution time for [131 I ]L-HML-NGA radioactivity after concomitant administration of [131 I ]L-HML-NGA and [125 I ]MPH-NGA in mice. It is expressed as percent injected dose per liver. Ent after 1 hour. The settings on record: in vivo. Summed up:
(§1)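 Six-week-old male ddY mice were given one i.v. co-injection of a 131I/125I-labelled NGA pair, each diluted to 90 µg/mL protein in 0.1 M PBS pH 6.0 and mixed 1:1, giving 9 µg of each radioiodinated NGA per mouse. Groups of five were killed at 5, 15, 30 min, 1 h and 3 h. Organs were weighed and counted in a well counter. Values are % ID per organ, blood as % ID/g, mean (SD).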

The test system of data set [2] is Mus musculus. The data set is described as follows: The biodistribution time for [131 I ]L-HML-NGA radioactivity after concomitant administration of [131 I ]L-HML-NGA and [125 I ]D-HML-NGA in mice. It is expressed as percent injected dose per gram of blood tissue. The settings on record: in vivo. The method, boiled down: as §1
Data set [3] deals with Mus musculus. Kind of data set: The biodistribution time for [131 I ]L-HML-NGA radioactivity after concomitant administration of [131 I ]L-HML-NGA and [125 I ]D-HML-NGA in mice. It is expressed as percent injected dose per intestine. The settings on record: in vivo. Summed up:
as §1

The test system of data set [4] is Mus musculus. The data set is described as follows: The biodistribution time for [131 I ]L-HML-NGA radioactivity after concomitant administration of [131 I ]L-HML-NGA and [125 I ]D-HML-NGA in mice. It is expressed as percent injected dose per neck. As to conditions: in vivo. Summed up:
as §1

In data set [5] the test system is Mus musculus. The data set is described as follows: The biodistribution time for [131 I ]L-HML-NGA radioactivity after concomitant administration of [131 I ]L-HML-NGA and [125 I ]D-HML-NGA in mice. It is expressed as percent injected dose per stomach. The settings on record: in vivo. The method, boiled down:
as §1

Data set [6] has as its system Mus musculus. Kind of data set: The biodistribution time for [131 I ]L-HML-NGA radioactivity after concomitant administration of [131 I ]L-HML-NGA and [125 I ]L-HML-IT-NGA in mice. It is expressed as percent injected dose per gram of blood tissue. Values are mean(SD) of five anim. As to conditions: in vivo. Summed up:
as §1

The test system of data set [7] is Mus musculus. Kind of data set: The biodistribution time for [131 I ]L-HML-NGA radioactivity after concomitant administration of [131 I ]L-HML-NGA and [125 I ]L-HML-IT-NGA in mice. It is expressed as percent injected dose per intestine. As to conditions: in vivo. Summed up:
as §1

Data set [8] relates to Mus musculus. The data set is described as follows: The biodistribution time for [131 I ]L-HML-NGA radioactivity after concomitant administration of [131 I ]L-HML-NGA and [125 I ]L-HML-IT-NGA in mice. It is expressed as percent injected dose per liver. As to conditions: in vivo. The method, boiled down:
as §1

The test system of data set [9] is Mus musculus. The data set is described as follows: The biodistribution time for [131 I ]L-HML-NGA radioactivity after concomitant administration of [131 I ]L-HML-NGA and [125 I ]L-HML-IT-NGA in mice. It is expressed as percent injected dose per neck. As to conditions: in vivo. The method, boiled down:
as §1

Data set [10] has as its system Mus musculus. Kind of data set: The biodistribution time for [131 I ]L-HML-NGA radioactivity after concomitant administration of [131 I ]L-HML-NGA and [125 I ]MIH-NGA in mice. It is expressed as percent injected dose per intestine. The settings on record: in vivo. The method, boiled down: as §1
For data set [11], the system named is Mus musculus. The data set is described as follows: The biodistribution time for [131 I ]L-HML-NGA radioactivity after concomitant administration of [[131 I ]L-HML-NGA and [125 I ]MIH-NGA in mice. It is expressed as percent injected dose per kidney. As to conditions: in vivo. The method, boiled down: as §1
Data set [12] deals with Mus musculus. Kind of data set: The biodistribution time for [131 I ]L-HML-NGA radioactivity after concomitant administration of [131 I ]L-HML-NGA and [125 I ]MPH-NGA in mice. It is expressed as percent injected dose per stomach. The settings on record: in vivo. Summed up: as §1
For data set [13], the species on record is Homo sapiens. The data set is described as follows: The percent protein-bound radioactivity in NGAfractions following incubation of radioiodinated [131 I ]L-HML-NGA in human serum after 1 hour. The method, boiled down:
(§2)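 Conjugates were diluted to 0.5 mg/mL in 0.1 M PBS pH 6.0, and 20 µL was added to 230 µL of freshly prepared human serum. Samples were incubated at 37 °C and taken at 1, 3, 6 or 24 h. Protein-bound fraction (Rf 0) was separated from small metabolites (Rf 0.6-0.9) by paper chromatography in methanol-water 4:1. Protein-bound radioactivity was divided by the initial radiochemical purity. Values are mean (SD).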

The species named for data set [14] is Homo sapiens. The data set is described as follows: The percent protein-bound radioactivity in NGAfractions following incubation of radioiodinated [131 I ]L-HML-NGA in human serum after 3 hours. The settings on record: in vivo. The method, boiled down:
as §2

Data set [15] is filed under the species Homo sapiens. Kind of data set: The percent protein-bound radioactivity in NGAfractions following incubation of radioiodinated [131 I ]L-HML-NGA in human serum after 6 hours. As to conditions: in vivo. Summed up:
as §2

Data set [16] has as its system Mus musculus. The data set is described as follows: The biodistribution time for [131 I ]L-HML-NGA radioactivity after concomitant administration of [131 I ]L-HML-NGA and [125 I ]MIH-NGA in mice. It is expressed as percent injected dose per stomach. As to conditions: in vivo. The method, boiled down: as §1
In data set [17] the test system is Mus musculus. The data set is described as follows: The biodistribution time for [131 I ]L-HML-NGA radioactivity after concomitant administration of [131 I ]L-HML-NGA and [125 I ]MPH-NGA in mice. It is expressed as percent injected dose per intestine. As to conditions: in vivo. Summed up:
as §1

For data set [18], the system named is Mus musculus. The data set is described as follows: The biodistribution time for [131 I ]L-HML-NGA radioactivity after concomitant administration of [[131 I ]L-HML-NGA and [125 I ]D-HML-NGA in mice. It is expressed as percent injected dose per kidney. As to conditions: in vivo. The method, boiled down: as §1
The subject of data set [19] is Mus musculus. The data set is described as follows: Biodistribution time for compound radioactivity after concomitant administration of compound and [125 I ]MIH-NGA in mice was expressed as % injected dose per liver after 15 min. As to conditions: in vivo, 0.25 h. Summed up:
as §1

The nature of data set [20]: Cumulative radioactivity exerted by [131 I ]L-HML-NGA in the feces at 24 hour postinjection of [131 I ]L-HML-NGA and [125 I ]MPH-NGA. As to conditions: in vivo. The method, boiled down: (§3)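 Mice received one i.v. co-injection of the dual-isotope NGA mixture, 9 µg of each radioiodinated protein, and were housed in metabolic cages for 24 h. Cumulative urine and feces were collected and counted. Values are % injected dose, mean (SD) of five animals, with a Student's paired t-test between the two co-administered conjugates.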

Data set [21] can be described thus: Cumulative radioactivity exerted by [131 I ]L-HML-NGA in the urine at 24 hour postinjection of [131 I ]L-HML-NGA and [125 I ]D-HML-NGA. The settings on record: in vivo. Summed up:
as §3

Data set [22] in a line: Cumulative radioactivity exerted by [131 I ]L-HML-NGA in the urine at 24 hour postinjection of [131 I ]L-HML-NGA and [125 I ]HML-IT-NGA. As to conditions: in vivo. Summed up:
as §3

The nature of data set [23]: Cumulative radioactivity exerted by [131 I ]L-HML-NGA in the urine at 24 hour postinjection of [131 I ]L-HML-NGA and [125 I ]MPH-NGA. As to conditions: in vivo. Summed up:
as §3

Data set [24] in a line: Cumulative radioactivity exerted by [131 I ]L-HML-NGA in the feces at 24 hour postinjection of [131 I ]L-HML-NGA and [125 I ]MIH-NGA. The settings on record: in vivo. Summed up: as §3

On to `N[C@@H](CS)C(=O)SC1CC(=O)N(CCCC[C@H](NC(=O)CNC(=O)c2cccc([131I])c2)C(=O)O)C1=O` (some centres undefined), for which the Radioactivity in the data set with Mus musculus [1] was 4.29%; with Mus musculus [2], 1.9% and 3.14% and 1.63% and 0.82% and 0.5%; in the data set on Mus musculus [3] it was 1.77% and 4.88% and 7.76% and 9.83% and 8.6%; in the data set with Mus musculus [4] it was 0.13% and 0.28% and 0.17% and 0.12% and 0.05%; with Mus musculus [5], 0.2% and 0.5% and 0.88% and 0.78% and 0.69%; in the data set on Mus musculus [6], 3.19%. Further, the Radioactivity in the data set with Mus musculus [7] is 0.35% and 2.3% and 4.98% and 5.54% and 5.14%; in the data set on Mus musculus [8], 54.25%; in the data set with Mus musculus [9], 0.07% and 0.25% and 0.21% and 0.03%; in the data set with Mus musculus [10], 0.78% and 3.57% and 5.41% and 6.15% and 4.54%; in the data set on Mus musculus [11] it was 0.84% and 4.16% and 2.19% and 0.51% and 0.16%; with Mus musculus [12], 0.26% and 0.57% and 0.3% and 0.29% and 0.33%. For the same compound, the Radioactivity in the data set filed under Homo sapiens [13] was 99.78%; in the data set listed under Homo sapiens [14], 99.07%; in the data set listed under Homo sapiens [15], 98.39%; in the data set with Mus musculus [16], 0.39% and 0.47% and 0.46% and 0.45% and 0.51%; in the data set with Mus musculus [17], 0.66% and 4.66% and 4.59% and 5.75% and 5.43%; in the data set with Mus musculus [18], 1.07% and 4.49% and 1.55% and 0.61% and 0.27%. Moreover, the Radioactivity is listed as 54.33% with Mus musculus [19]; 3.28% in data set [20]; 80.78% in [21]; 80.07% in data set [22]; 84.45% in data set [23]; 5.87% in data set [24].
